Source: ChEMBL document CHEMBL1123822, “Lysosomotropic agents. 7. Broad-spectrum antifungal activity of lysosomotropic detergents” (1987)
Converted amounts (≈) assume the structure as drawn.

Tests used:
Type in all cases: functional
[1] = system: Saccharomyces cerevisiae; test: The compound was evaluated for zone inhibition against Saccharomyces cerevisiae YED MY34 using disk diffusion assay; 8 slightly hazy
Outline: (§1)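 Filter-paper disks (6.2 mm) loaded with 25 μL of a 250 μg/mL methanol solution, dried at room temperature, laid on seeded agar and rewet with 25 μL 10% aqueous Me₂SO. Media were unbuffered, pH ca. 4.5–5.6: potato dextrose agar for filamentous fungi, sabouraud dextrose agar for yeasts, unless noted. Inhibition zone diameter read after overnight incubation, ±1 mm. Zone edges scored fuzzy, slightly hazy, hazy or very hazy.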

[2] = system: Candida tropicalis; test: The compound was tested for antifungal activity against Candida tropicalis MY1012 using agar dilution assay
Outline: (§2)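 Standardized agar dilution on Kimmig agar with 5% glycerol. Detergents solubilized in 10% Me2SO; desoxycholate-stabilized amphotericin B diluted and titrated in sterile distilled water. Twofold dilutions in sterile distilled water gave final agar concentrations of 128 to 0.06 μg/mL. Error limit ±1 dilution stage.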

[3] = system: Saccharomyces cerevisiae; test: The compound was evaluated for mean zone diameter (inhibition) against yeast at the concentration of 500 ug/mL
Outline: (§3)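 Disk diffusion: drug in methanol spotted on 6.2 mm paper disks (25 μL/disk), dried at room temperature, laid on seeded agar, rewet with 25 μL 10% aqueous Me₂SO; zones read after overnight incubation. Unbuffered acidic media (pH ca. 4.5–5.6). Panel of 21 yeasts and 21 filamentous fungi; zones of 0 mm excluded from means.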

[4] = system: Pichia kudriavzevii; test: The compound was tested for antifungal activity against Candida krusei MY1020 using agar dilution assay
Outline: (§4)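 Standardized agar dilution in Kimmig agar with 5% glycerol. Lysosomotropic detergents solubilized in 10% Me₂SO. Twofold serial dilutions in sterile distilled water gave final agar concentrations of 128 to 0.06 μg/mL. Stated error ±1 dilution stage.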

[5] = system: Cryptococcus neoformans; test: The compound was tested for antifungal activity against Cryptococcus neoformans MY1146 using agar dilution assay; outline: as §2
[6] = system: Candida parapsilosis; test: The compound was tested for antifungal activity against Candida parapsilosis MY1009 using agar dilution assay; details: Lodderomyces parapsilosis; outline: as §4
[7] = system: Papiliotrema laurentii; test: The compound was evaluated for zone inhibition against Cryptococcus laurentii MY1073 using disk diffusion assay
Outline: (§5)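 Disk diffusion: 25 μL of 250 μg/mL drug in methanol on 6.2 mm paper disks, dried at room temperature, placed on seeded agar and rewet with 25 μL 10% aqueous Me₂SO. Zones were read after overnight incubation, ±1 mm. Media were unbuffered, pH ca. 4.5–5.6: potato dextrose agar for filamentous fungi, Sabouraud dextrose for yeasts, unless YNB (76 mM ammonium sulfate, sole nitrogen source) or YED is named. Zone edges were scored fuzzy, slightly hazy, hazy or very hazy.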

[8] = system: Saccharomyces cerevisiae; test: The compound was evaluated for mean zone diameter (inhibition) against yeast at the concentration of 250 ug/mL
Outline: (§6)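 Filter-paper disk diffusion (6.2 mm disks) with drug in methanol at the stated level, 25 μL per disk. Disks were air-dried at room temperature, laid on seeded agar, rewet with 25 μL 10% aqueous Me₂SO and incubated overnight. Media were unbuffered, pH ca. 4.5–5.6. The panel was 21 yeasts and 21 filamentous fungi. Zones of 0 mm were excluded from means.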

[9] = system: Kluyveromyces marxianus; test: The compound was evaluated for zone inhibition against Kluyveromyces fragilis MY1113 using disk diffusion assay; 15 slightly hazy; outline: as §1
[10] = system: Diutina rugosa; test: The compound was tested for antifungal activity against Candida rugosa MY1022 using agar dilution assay; outline: as §4
[11] = system: Kluyveromyces marxianus; test: The compound was tested for antifungal activity against Candida pseudotropicalis MY1040 using agar dilution assay; outline: as §4
[12] = system: Saccharomyces cerevisiae; test: The compound was tested for antifungal activity against Saccharomyces cerevisiae MY1027 using agar dilution assay; outline: as §2
[13] = system: Nakaseomyces glabratus; test: The compound was evaluated for zone inhibition against Torulopsis glabrata MY1062 using disk diffusion assay; 7 very hazy; outline: as §1
[14] = system: Penicillium; test: The compound was evaluated for zone inhibition against Penicillium sp (MF5016) using disk diffusion assay; 18 Fuzzy edges; outline: as §1
[15] = system: Naganishia albida; test: The compound was evaluated for zone inhibition against Cryptococcus albidus MY1070 using disk diffusion assay; 9 very hazy; outline: as §5
[16] = system: Candida albicans; test: The compound was tested for antifungal activity against Candida albicans My1029 using agar dilution assay; outline: as §4
[17] = system: Papiliotrema laurentii; test: The compound was evaluated for zone inhibition against Cryptococcus laurentii MY1074 using disk diffusion assay; 7 very hazy; outline: as §1
[18] = system: Cephalosporium; test: The compound was evaluated for zone inhibition against Cephalosporium sp (MF4641) using disk diffusion assay; 12 slightly hazy; outline: as §5
[19] = system: Ustilago maydis; test: The compound was evaluated for zone inhibition against Ustilago zeae (MF1996) using disk diffusion assay; 14 slightly hazy; outline: as §1
[20] = system: Trichoderma; test: The compound was evaluated for zone inhibition against Trichoderma sp (MF4064) using disk diffusion assay; 16 Fuzzy edges; outline: as §1
[21] = system: Candida tropicalis; test: The compound was tested for antifungal activity against Candida tropicalis MY1011 using agar dilution assay; outline: as §2
[22] = system: Candida albicans; test: The compound was tested for antifungal activity against Candida albicans MY0992 using agar dilution assay; outline: as §4
[23] = system: Saccharomyces cerevisiae; test: The compound was evaluated for mean zone diameter (inhibition) against yeast at the concentration of 1000 ug/mL; outline: as §3
[24] = system: Candida albicans; test: The compound was tested for antifungal activity against Candida albicans MY1013 using agar dilution assay; outline: as §4
[25] = system: Trichoderma viride; test: The compound was evaluated for zone inhibition against Trichoderma lignorum (MF3560) using disk diffusion assay; 13 Fuzzy edges; outline: as §1
[26] = system: Cryptococcus neoformans; test: The compound was tested for antifungal activity against Cryptococcus neoformans MY1051 using agar dilution assay; outline: as §2
[27] = system: Nakaseomyces glabratus; test: The compound was tested for antifungal activity against Torulopsis glabrata MY1059 using agar dilution assay; outline: as §2
[28] = system: Saccharomyces cerevisiae; test: The compound was evaluated for zone inhibition against Saccharomyces cerevisiae MY410 using disk diffusion assay; outline: as §1
[29] = system: Penicillium; test: The compound was evaluated for zone inhibition against Penicillium sp (MF5020) using disk diffusion assay; 15 Fuzzy edges; outline: as §1
[30] = system: Meyerozyma guilliermondii; test: The compound was tested for antifungal activity against Candida guilliermondii MY1019 using agar dilution assay; outline: as §4
[31] = system: Papiliotrema laurentii; test: The compound was evaluated for zone inhibition against Cryptococcus laurentii MY1077 using disk diffusion assay; 9 hazy; outline: as §1
[32] = system: Candida albicans; test: The compound was tested for antifungal activity against Candida albicans MY1058 using agar dilution assay; outline: as §4
[33] = system: Aspergillus fumigatus; test: The compound was tested for antifungal activity against Aspergillus fumigatus MF4839 using agar dilution assay; outline: as §4
[34] = system: Kluyveromyces marxianus; test: The compound was evaluated for zone inhibition against Candida pseudotropicalis MY1100 using disk diffusion assay; 19 slightly hazy; outline: as §5
[35] = system: Penicillium italicum; test: The compound was tested for antifungal activity against Penicillium italicum MF2819 using agar dilution assay; outline: as §2
[36] = system: Penicillium; test: The compound was evaluated for zone inhibition against Penicillium sp (MF5014) using disk diffusion assay; 17 slightly hazy; outline: as §1
[37] = system: Phoma; test: The compound was evaluated for zone inhibition against Phoma sp (MF4332) using disk diffusion assay; 13 slightly hazy; outline: as §1
[38] = system: Rhizomucor miehei; test: The compound was evaluated for zone inhibition against Rhizomucor miehei (MF4784) using disk diffusion assay; 9 hazy; outline: as §1
[39] = system: Saccharomyces cerevisiae; test: The compound was evaluated for mean zone diameter (inhibition) against yeast at the concentration of 125 ug/mL; outline: as §6
[40] = system: Fusarium oxysporum; test: The compound was evaluated for zone inhibition against Fusarium oxysporum (MF4014) using disk diffusion assay; 15 Fuzzy edges; outline: as §1
[41] = system: Cercospora beticola; test: The compound was evaluated for zone inhibition against Cercospora beticola (MF4608) using disk diffusion assay; 8 hazy; outline: as §5
[42] = system: Aspergillus flavus; test: The compound was tested for antifungal activity against Aspergillus flavus MF0383 using agar dilution assay; outline: as §4
[43] = system: Candida albicans; test: The compound was tested for antifungal activity against Candida albicans MY1055 using agar dilution assay; outline: as §4
[44] = system: Candida albicans; test: The compound was tested for antifungal activity against Candida stellatoidea MY1017 using agar dilution assay; outline: as §2
[45] = system: Saccharomyces cerevisiae; test: The compound was evaluated for mean zone diameter (inhibition) against yeast at the concentration of 62.5 ug/mL; outline: as §6
[46] = system: Ophiostoma ulmi; test: The compound was evaluated for zone inhibition against Ceratocystis ulmi (MF4042) using disk diffusion assay; 12 slightly hazy; outline: as §5
[47] = system: Candida parapsilosis; test: The compound was tested for antifungal activity against Candida parapsilosis MY1010 using agar dilution assay; details: Lodderomyces parapsilosis; outline: as §4

## CCCCCCCCCCCCN1CCOCC1
[1]
  Inhibition zone: 8 mm
[2]
  MIC: 16 µg/mL (≈ 62.6 µM)
[3]
  Inhibition zone: 12.8 mm
[4]
  MIC: 32 µg/mL (≈ 125 µM)
[5]
  MIC: 32 µg/mL (≈ 125 µM)
[6]
  MIC: 64 µg/mL (≈ 251 µM)
[7]
  Inhibition zone: 0 mm
[8]
  Inhibition zone: 11.4 mm
[9]
  Inhibition zone: 15 mm
[10]
  MIC: 32 µg/mL (≈ 125 µM)
[11]
  MIC: 32 µg/mL (≈ 125 µM)
[12]
  MIC: 32 µg/mL (≈ 125 µM)
[13]
  Inhibition zone: 7 mm
[14]
  Inhibition zone: 18 mm
[15]
  Inhibition zone: 9 mm
[16]
  MIC: 32 µg/mL (≈ 125 µM)
[17]
  Inhibition zone: 7 mm
[18]
  Inhibition zone: 12 mm
[19]
  Inhibition zone: 14 mm
[20]
  Inhibition zone: 16 mm
[21]
  MIC: 32 µg/mL (≈ 125 µM)
[22]
  MIC: 64 µg/mL (≈ 251 µM)
[23]
  Inhibition zone: 19 mm
[24]
  MIC: 32 µg/mL (≈ 125 µM)
[25]
  Inhibition zone: 13 mm
[26]
  MIC: 16 µg/mL (≈ 62.6 µM)
[27]
  MIC: 64 µg/mL (≈ 251 µM)
[28]
  Inhibition zone: 0 mm
[29]
  Inhibition zone: 15 mm
[30]
  MIC: 32 µg/mL (≈ 125 µM)
[31]
  Inhibition zone: 9 mm
[32]
  MIC: 32 µg/mL (≈ 125 µM)
[33]
  MIC: 64 µg/mL (≈ 251 µM)
[34]
  Inhibition zone: 19 mm
[35]
  MIC: 32 µg/mL (≈ 125 µM)
[36]
  Inhibition zone: 17 mm
[37]
  Inhibition zone: 13 mm
[38]
  Inhibition zone: 9 mm
[39]
  Inhibition zone: 10.2 mm
[40]
  Inhibition zone: 15 mm
[41]
  Inhibition zone: 8 mm
[42]
  MIC: 64 µg/mL (≈ 251 µM)
[43]
  MIC: 32 µg/mL (≈ 125 µM)
[44]
  MIC: 32 µg/mL (≈ 125 µM)
[45]
  Inhibition zone: 8.6 mm
[46]
  Inhibition zone: 17 mm
[47]
  MIC: 16 µg/mL (≈ 62.6 µM)
